Results: ChEMBL document CHEMBL1148007, “Synthesis of new S-derivatives of clubbed triazolyl thiazole as anti-Mycobacterium tuberculosis agents” (Bioorg Med Chem, 2007)

How the values were obtained:
[1] = test system: Mycobacterium tuberculosis; assay: Antitubercular activity against Mycobacterium tuberculosis H37Rv by MABA assay; format: functional
How it was run: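 Actives re-tested at lower concentrations against H37Rv (ATCC 27294) in BACTEC 12B medium by Microplate Alamar Blue Assay. MIC taken as lowest concentration giving […] fluorescence reduction versus controls; rifampin reference.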

[2] = Cytotoxicity against Vero-C1008 cells at 6.25 to 50 ug/mL by neutral red uptake assay; format: cell-based; settings: chlorocebus sabaeus
How it was run: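 Vero-C-1008 cells exposed to 6.25 to 50 μg/mL compound; viability read by neutral red uptake.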

[3] = test system: Mycobacterium tuberculosis; assay: Antitubercular activity against Mycobacterium tuberculosis H37Rv at 6.25 ug/mL by MABA assay; format: functional; settings: read-out: GI
How it was run: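 Primary screen against M. tuberculosis H37Rv (ATCC 27294) in BACTEC 12B medium by broth microdilution Microplate Alamar Blue Assay; fluorescent compounds run instead in BACTEC 460 radiometric system. Compounds above 95% inhibition counted active.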

Escherichia coli = assay: Antibacterial activity against Escherichia coli at 50 to 100 uM after 24 hrs by well diffusion method; format: functional
How it was run: (§1)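 Nutrient agar plates with 10 mm wells cut by cork borer; 24-h subcultured bacteria swabbed on. Compounds dissolved in chloroform, 50 to 100 μM added to wells, gentamycin as standard. Incubated 24 h at 24–28 °C; inhibition zone diameter measured and converted to percent inhibition.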

Pseudomonas aeruginosa = assay: Antibacterial activity against Pseudomonas aeruginosa at 50 to 100 uM after 24 hrs by well diffusion method; format: functional; how it was run: as §1
Staphylococcus aureus = assay: Antibacterial activity against Staphylococcus aureus at 50 to 100 uM after 24 hrs by well diffusion method; format: functional; how it was run: as §1
Salmonella typhi = assay: Antibacterial activity against Salmonella typhi at 50 to 100 uM after 24 hrs by well diffusion method; format: functional, Salmonella enterica subsp. enterica serovar Typhi; design: unit not given here; how it was run: as §1

| Structure (SMILES) | MIC [1] | Activity [2] | inhibition of growth at 6.25 µg/mL [3] [%] | inhibition zone (Escherichia coli) [mm] | inhibition zone (Pseudomonas aeruginosa) [mm] | inhibition zone (Staphylococcus aureus) [mm] | Inhibition (Salmonella typhi) |
| --- | --- | --- | --- | --- | --- | --- | --- |
| O=C(Nc1nc(Cc2nnc(S)n2NC(=O)c2ccc(Cl)cc2)cs1)c1ccccc1 | 6.25 µM | Non-toxic | 96 | 10 | 10 | 16 | 18 |
| N#CCSc1nnc(Cc2csc(NCCC(=O)O)n2)n1NC(=O)c1cccc([N+](=O)[O-])c1 | < 6.25 µg/mL | Non-toxic | 96 | 24 | 23 | 25 | 24 |
| O=C(CSc1nnc(Cc2csc(NC(=O)CCl)n2)n1NC(=O)c1cccc([N+](=O)[O-])c1)N/N=C/c1ccccc1 | 1.56 µM | Non-toxic | 100 | 26 | 30 | 31 | 25 |
| CC(=O)Nc1nc(Cc2nnc(SCC(=O)N/N=C/c3ccccc3)n2NC(=O)c2cccc([N+](=O)[O-])c2)cs1 | 0.78 µM | Non-toxic | 100 | 24 | 31 | 30 | 26 |
| CC(=O)Nc1nc(Cc2nnc(SCC(=O)NN)n2NC(=O)c2ccc(Cl)cc2)cs1 | 6.25 µM | Non-toxic | 96 | 12 | 16 | 16 | 14 |
| Nn1c(S)nnc1Cc1csc(NC(=O)c2ccccc2)n1 | 6.25 µM | Non-toxic | 96 | 18 | 20 | 22 | 14 |
| N#CCSc1nnc(Cc2csc(NCCC(=O)O)n2)n1NC(=O)c1ccc(Cl)cc1 | 3.13 µM | Non-toxic | 100 | 21 | 29 | 30 | 25 |
| O=C(CSc1nnc(Cc2csc(NC(=O)c3ccccc3)n2)n1NC(=O)c1ccc(Cl)cc1)N/N=C/c1ccccc1 | 3.13 µM | Non-toxic | 96 | 23 | 24 | 21 | 21 |
| NNC(=O)CSc1nnc(Cc2csc(NC(=O)CCl)n2)n1NC(=O)c1cccc([N+](=O)[O-])c1 | 6.25 µM | Non-toxic | 96 | 19 | 20 | 29 | 18 |
| NNC(=O)CSc1nnc(Cc2csc(NC(=O)c3ccccc3)n2)n1NC(=O)c1cccc([N+](=O)[O-])c1 | 6.25 µM | Non-toxic | 100 | 17 | 24 | 28 | 20 |
| NNC(=O)CSc1nnc(Cc2csc(NC(=O)c3ccccc3)n2)n1NC(=O)c1ccc(Cl)cc1 | 6.25 µM | Non-toxic | 96 | 26 | 32 | 32 | 24 |
| N#CCSc1nnc(Cc2csc(NC(=O)CCl)n2)n1NC(=O)c1ccc(Cl)cc1 | 3.13 µM | Non-toxic | 96 | 26 | 28 | 24 | 16 |
| CC(=O)Nc1nc(Cc2nnc(S)n2N)cs1 | < 6.25 µg/mL | Non-toxic | 96 | 22 | 27 | 28 | 24 |
| O=C(CCl)Nc1nc(Cc2nnc(S)n2NC(=O)c2ccc(Cl)cc2)cs1 | 6.25 µM | Non-toxic | 96 | 18 | 20 | 20 | 14 |
| CC(=O)Nc1nc(Cc2nnc(SCC#N)n2NC(=O)c2ccc(Cl)cc2)cs1 | 3.13 µM | Non-toxic | 96 | 23 | 20 | 28 | 24 |
| O=C(O)CCNc1nc(Cc2nnc(SCC(=O)N/N=C/c3ccccc3)n2NC(=O)c2ccc(Cl)cc2)cs1 | 3.13 µM | Non-toxic | 96 | 18 | 27 | 22 | 22 |
| CC(=O)Nc1nc(Cc2nnc(SCC(=O)N/N=C/c3ccccc3)n2NC(=O)c2ccc(Cl)cc2)cs1 | 3.13 µM | Non-toxic | 96 | 20 | 20 | 25 | 20 |
| O=C(O)CCNc1nc(Cc2nnc(SCC(=O)N/N=C/c3ccccc3)n2NC(=O)c2cccc([N+](=O)[O-])c2)cs1 | 1.56 µM | Non-toxic | 96 | 26 | 32 | 30 | 27 |
| O=C(CSc1nnc(Cc2csc(NC(=O)c3ccccc3)n2)n1NC(=O)c1cccc([N+](=O)[O-])c1)N/N=C/c1ccccc1 | 0.39 µM | Non-toxic | 96 | 25 | 30 | 32 | 24 |
| N#CCSc1nnc(Cc2csc(NC(=O)c3ccccc3)n2)n1NC(=O)c1ccc(Cl)cc1 | 3.13 µM | Non-toxic | 96 | 27 | 27 | 31 | 19 |
| O=C(CCl)Nc1nc(Cc2nnc(S)n2NC(=O)c2cccc([N+](=O)[O-])c2)cs1 | 6.25 µM | Non-toxic | 96 | 20 | 22 | 22 | 16 |
| N#CCSc1nnc(Cc2csc(NC(=O)c3ccccc3)n2)n1NC(=O)c1cccc([N+](=O)[O-])c1 | < 6.25 µg/mL | Non-toxic | 96 | 22 | 24 | 28 | 17 |
| CC(=O)NNC(=O)CSc1nnc(Cc2csc(NC(=O)c3ccccc3)n2)n1NC(=O)c1cccc([N+](=O)[O-])c1 | < 6.25 µg/mL | Non-toxic | – | 14 | 18 | 20 | 12 |
